Among the data in ChEMBL document CHEMBL1221390, “Withaferin A, a cytotoxic steroid from Vassobia breviflora, induces apoptosis in human head and neck squamous cell carcinoma” (J Nat Prod, 2010) are inhibition, Activity and IC50 values, retold here.

The target in assay [1] is RAC-alpha serine/threonine-protein kinase (Homo sapiens) (UniProt P31749). Description: Inhibition of Akt in human MDA1986 cells assessed as decrease in total protein level at 0.1 to 5 uM after 24 hrs by Western blot analysis. Format: cell-based. In a few lines: (§1)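 Increasing concentrations for 24 h. NP-40 lysates (with NaF and orthovanadate) cleared at 14,000 × g, equal protein separated by SDS-PAGE and blotted. Probed for phospho-Akt (Ser473), total Akt, phospho-ERK1/2 and total ERK; β-actin loading control. Primary antibody overnight at 4 °C, HRP secondary 1 h.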
In general terms: In western blotting, separated proteins are transferred to a membrane and probed.

Assay [2] shares this target. Description: Inhibition of Akt in human JMAR cells assessed as decrease in total protein level at 0.1 to 5 uM after 24 hrs by Western blot analysis. Type of assay: cell-based. An outline of the steps: as §1
For assay [3] the target is unchanged. Description: Inhibition of Akt in human UM-SCC2 cells assessed as decrease in total protein level at 0.1 to 5 uM after 24 hrs by Western blot analysis. Type of assay: cell-based. An outline of the steps: as §1
For assay [4] the target is unchanged. Nature of the assay: Inhibition of Akt in human JHU011 cells assessed as decrease in total protein level at 0.1 to 5 uM after 24 hrs by Western blot analysis. Format: cell-based. In a few lines:
as §1

Assay [5] deals with T1, Mitogen-activated protein kinase; ERK1/ERK2 (Homo sapiens) (UniProt P27361+P28482). Nature of the assay: Inhibition of ERK1/2 phosphorylation in human JHU011 cells at 0.1 to 5 uM after 24 hrs by Western blot analysis. Format: cell-based. In a few lines:
as §1

For assay [6], the target named is T1, Mitogen-activated protein kinase; ERK1/ERK2 (Homo sapiens). Description: Inhibition of ERK1/2 phosphorylation in human JMAR cells at 0.1 to 5 uM after 24 hrs by Western blot analysis. Type of assay: cell-based. In a few lines: as §1
For assay [7] the target is unchanged. Description: Inhibition of ERK1/2 phosphorylation in human MDA1986 cells at 0.1 to 5 uM after 24 hrs by Western blot analysis. Type of assay: cell-based. In a few lines: as §1
The target is the same in assay [8]. Nature of the assay: Inhibition of ERK1/2 phosphorylation in human UM-SCC2 cells at 0.1 to 5 uM after 24 hrs by Western blot analysis. Type of assay: cell-based. In a few lines:
as §1

The target is the same in assay [9]. Nature of the assay: Inhibition of ERK1/2 phosphorylation in human JHU011 cells assessed as effect on total protein level at 0.1 to 5 uM after 24 hrs by Western blot analysis. Type of assay: cell-based. In a few lines:
as §1

The target is the same in assay [10]. Description: Inhibition of ERK1/2 phosphorylation in human UM-SCC2 cells assessed as effect on total protein level at 0.1 to 5 uM after 24 hrs by Western blot analysis. Type of assay: cell-based. In a few lines:
as §1

Assay [11] shares this target. Nature of the assay: Inhibition of ERK1/2 phosphorylation in human JMAR cells assessed as effect on total protein level at 0.1 to 5 uM after 24 hrs by Western blot analysis. Format: cell-based. An outline of the steps:
as §1

For assay [12] the target is unchanged. Nature of the assay: Inhibition of ERK1/2 phosphorylation in human MDA1986 cells assessed as effect on total protein level at 0.1 to 5 uM after 24 hrs by Western blot analysis. Type of assay: cell-based. In a few lines: as §1
For assay [13], the species on record is Homo sapiens. Nature of the assay: Induction of apoptosis in human MDA1986 cells assessed as increase in early apoptotic cells at 5 uM after 24 hrs by FITC-conjugated annexin V and propidium iodide staining-based flow cytometry. Format: functional, cell-based. An outline of the steps:
(§2)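 Cells given 5.0 μM for 24 h, harvested, and co-stained at 1×10⁶ cells/mL with annexin V-FITC and PI. Annexin binding buffer added before flow cytometry. Annexin V only scored as early apoptosis, annexin V+PI as late apoptosis, PI only as necrosis. Triplicate; t-test.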
Background: A flow cytometer gives signals particle by particle.

Assay [14] is filed under the species Homo sapiens. Description: Induction of apoptosis in human MDA1986 cells assessed as increase in late apoptotic cells at 5 uM after 24 hrs by FITC-conjugated annexin V and propidium iodide staining-based flow cytometry. Type of assay: functional, cell-based. In a few lines: as §2
A further assay relates to MDA1986. Description: Induction of apoptosis in human MDA1986 cells assessed as increase in non-viable necrotic cells at 5 uM after 24 hrs by FITC-conjugated annexin V and propidium iodide staining-based flow cytometry. Type of assay: functional, cell-based. In a few lines:
as §2

The nature of assay [15]: Cytotoxicity against human UM-SCC2 cells after 72 hrs by MTS assay. The conditions noted are these: UM-SCC2, 72 h. Format: functional, cell-based. An outline of the steps: (§3)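 Seeded at 2×10³ cells/well, left 24 h, then exposed to serial dilutions in medium (from DMSO stock; vehicle controls <0.1% DMSO v/v) for 72 h. MTS added, 3 h at 37 °C, 5% CO₂, absorbance 490 nm. Viability expressed relative to medium-only control; IC50 read from viability–concentration curves. Triplicate; cisplatin positive control.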
On the technique in general: Tetrazolium dyes change colour on reduction, which living cells bring about.

Assay [16] can be described thus: Cytotoxicity against human MDA1986 cells after 72 hrs by MTS assay. Type of assay: functional, cell-based. The conditions noted are these: MDA1986, 72 h. In a few lines: (§4)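 Cells seeded at 2×10³ per well, grown 24 h, then given serial concentrations (DMSO stock diluted in medium; vehicle controls <0.1% v/v DMSO) for 72 h. MTS added, 3 h at 37 °C, 5% CO₂, absorbance at 490 nm. Viability as fraction of medium-only control; IC50 from viability–concentration curves; triplicate, means of three independent experiments. Cisplatin positive control.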

The nature of assay [17]: Cytotoxicity against human JMAR cells after 72 hrs by MTS assay. Format: functional, cell-based. An outline of the steps:
as §4

Assay [18] in a line: Cytotoxicity against human JHU011 cells after 72 hrs by MTS assay. As to conditions: JHU011, 72 h. Type of assay: functional, cell-based. An outline of the steps:
as §3

Assay [19] is described as follows: Induction of cell cycle arrest in human JMAR cells assessed as accumulation at G2/M phase at 3 uM after 24 hrs by flow cytometry. Format: functional. In a few lines: (§5)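 Treated 24 h with 3.0 μM or DMSO vehicle. Cells trypsinized; 1×10⁶ washed in 0.9% NaCl and fixed 30 min at room temperature in cold 70% ethanol/0.9% NaCl. Stained with PI (50 μg/mL in PBS) 30 min, then DNase-free RNase (1 mg/mL) 30 min. Phase distribution (sub-G0, G0/G1, S, G2/M) by flow cytometry.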

Assay [20] is described as follows: Induction of cell cycle arrest in human MDA1986 cells assessed as accumulation at G2/M phase at 3 uM after 24 hrs by flow cytometry. Format: functional. In a few lines: as §5
The nature of assay [21]: Induction of cell cycle arrest in human UM-SCC2 cells assessed as accumulation at G2/M phase at 3 uM after 24 hrs by flow cytometry. Type of assay: functional. In a few lines: as §5
Assay [22] can be described thus: Induction of cell cycle arrest in human JHU011 cells assessed as accumulation at G2/M phase at 3 uM after 24 hrs by flow cytometry. Type of assay: functional. An outline of the steps:
as §5

The source made the active and inactive calls. The rule behind the calls is not given here.

Chain of RAC-alpha serine/threonine-protein kinase (Homo sapiens) (P31749 whole entry): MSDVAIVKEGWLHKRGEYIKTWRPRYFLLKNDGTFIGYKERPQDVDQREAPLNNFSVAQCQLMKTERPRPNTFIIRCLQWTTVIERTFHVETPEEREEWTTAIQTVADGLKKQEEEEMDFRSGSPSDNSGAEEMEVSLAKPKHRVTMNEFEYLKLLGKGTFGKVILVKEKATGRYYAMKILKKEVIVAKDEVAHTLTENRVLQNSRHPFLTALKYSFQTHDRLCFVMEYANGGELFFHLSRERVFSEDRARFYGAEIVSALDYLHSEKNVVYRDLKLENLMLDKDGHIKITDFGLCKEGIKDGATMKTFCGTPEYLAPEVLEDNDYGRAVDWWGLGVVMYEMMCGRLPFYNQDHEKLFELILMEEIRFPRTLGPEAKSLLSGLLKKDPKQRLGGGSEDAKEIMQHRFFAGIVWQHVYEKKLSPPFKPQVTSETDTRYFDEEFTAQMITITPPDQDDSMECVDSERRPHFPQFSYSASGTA
T1 sequence (P27361 whole entry, looked up): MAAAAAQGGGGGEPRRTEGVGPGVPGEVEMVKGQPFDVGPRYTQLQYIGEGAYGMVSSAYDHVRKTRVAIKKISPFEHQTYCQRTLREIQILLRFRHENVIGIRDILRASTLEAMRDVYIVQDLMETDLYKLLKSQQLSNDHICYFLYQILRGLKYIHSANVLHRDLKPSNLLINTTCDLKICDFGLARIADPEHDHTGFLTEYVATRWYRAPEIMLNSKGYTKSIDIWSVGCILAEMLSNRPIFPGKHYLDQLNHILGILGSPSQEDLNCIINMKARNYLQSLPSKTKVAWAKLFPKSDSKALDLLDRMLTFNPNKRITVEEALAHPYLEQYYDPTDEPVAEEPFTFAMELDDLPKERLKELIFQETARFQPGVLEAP
T1 sequence (P28482 whole entry, looked up): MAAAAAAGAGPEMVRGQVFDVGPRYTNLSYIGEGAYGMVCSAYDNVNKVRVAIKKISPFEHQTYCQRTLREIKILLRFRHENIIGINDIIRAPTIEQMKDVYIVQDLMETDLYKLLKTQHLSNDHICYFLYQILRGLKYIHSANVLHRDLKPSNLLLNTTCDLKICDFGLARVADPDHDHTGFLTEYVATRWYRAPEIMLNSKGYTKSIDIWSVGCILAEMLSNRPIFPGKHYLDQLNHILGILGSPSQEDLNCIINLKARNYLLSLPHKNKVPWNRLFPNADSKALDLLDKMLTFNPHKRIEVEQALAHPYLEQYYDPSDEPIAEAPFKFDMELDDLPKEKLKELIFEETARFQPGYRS

Turning to `CC1=C(CO)C(=O)O[C@@H]([C@@H](C)[C@H]2CC[C@H]3[C@@H]4C[C@H]5O[C@]56[C@@H](O)C=CC(=O)[C@]6(C)[C@H]4CC[C@]23C)C1` [WITHAFERIN A], the inhibition result in assay [1], in assay [2], in [3], in assay [4] and in assay [8] was “Active” in each case. The inhibition result in assay [5], in assay [6], in [7], in assay [9], in assay [10] and in [11] was “inactive” each time. Moreover, the inhibition entry in assay [12] is “inactive”. Further, the outcome in the assay listed under Homo sapiens [13], in the assay filed under Homo sapiens [14] and in the assay on MDA1986 was inactive. Besides, the half-maximal inhibitory concentration (IC50) (usually the concentration that gives 50% inhibition) in assay [15] stood at 0.5 µM; in [16], 0.8 µM; in assay [17], 2 µM; in assay [18] it was 2.2 µM. In addition, the Activity in assay [19] worked out at 42%; in [20], 49%; in assay [21] it was 36%; in assay [22] it was 34%.
